Data on 18 molecules can be found in ChEMBL document CHEMBL1154935, “Design, synthesis, evaluation and QSAR analysis of N(1)-substituted norcymserine derivatives as selective butyrylcholinesterase inhibitors” (Bioorg Med Chem Lett, 2010).

For one assay, the target named is T1, Acetylcholinesterase (Mus musculus, UniProt P21836).
T1 sequence (P21836 whole entry): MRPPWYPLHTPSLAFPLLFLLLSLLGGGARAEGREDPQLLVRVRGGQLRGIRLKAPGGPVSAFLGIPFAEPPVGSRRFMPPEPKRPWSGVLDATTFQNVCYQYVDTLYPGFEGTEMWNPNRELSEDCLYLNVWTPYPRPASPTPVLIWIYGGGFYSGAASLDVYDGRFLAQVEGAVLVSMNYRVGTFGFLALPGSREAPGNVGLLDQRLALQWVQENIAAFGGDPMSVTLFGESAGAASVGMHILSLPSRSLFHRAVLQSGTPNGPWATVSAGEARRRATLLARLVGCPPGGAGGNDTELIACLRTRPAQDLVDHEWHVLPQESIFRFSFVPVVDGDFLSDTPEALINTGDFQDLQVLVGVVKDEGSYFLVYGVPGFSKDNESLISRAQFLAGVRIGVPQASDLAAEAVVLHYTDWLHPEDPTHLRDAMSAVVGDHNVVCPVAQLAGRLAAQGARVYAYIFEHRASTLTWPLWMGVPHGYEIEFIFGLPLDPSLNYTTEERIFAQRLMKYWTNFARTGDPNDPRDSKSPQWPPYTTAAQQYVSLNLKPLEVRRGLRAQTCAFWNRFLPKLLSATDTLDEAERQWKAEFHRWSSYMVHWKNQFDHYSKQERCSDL
The assay is described as follows: Inhibition of mouse brain AChE after 1 hr by modified Ellman's colorimetric method. The gist of the method:
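Enzyme source was a mouse brain extract. Inhibitor was preincubated with enzyme for 1 h at 37 °C, then acetylthiocholine was added together with DTNB. Absorbance at 415 nm was read at 2 min intervals. Activity was taken as percent of the DMSO solvent control. Seven concentrations were tested, and IC50 came from nonlinear regression of a sigmoidal dose-response curve.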
(In general: DTNB colorimetry detects thiols as they appear.)

Another assay addresses Cholinesterase (Mus musculus, UniProt Q03311). Description: Inhibition of mouse serum BChE after 1 hr by modified Ellman's colorimetric method. The gist of the method:
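Enzyme source was a mouse serum extract. Inhibitor was preincubated with enzyme for 1 h at 37 °C, then butyrylthiocholine was added together with DTNB. Absorbance at 415 nm was read at 2 min intervals. Activity was taken as percent of the DMSO solvent control. Seven concentrations were tested, and IC50 came from nonlinear regression of a sigmoidal dose-response curve.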

Cholinesterase, sequence (Q03311 whole entry): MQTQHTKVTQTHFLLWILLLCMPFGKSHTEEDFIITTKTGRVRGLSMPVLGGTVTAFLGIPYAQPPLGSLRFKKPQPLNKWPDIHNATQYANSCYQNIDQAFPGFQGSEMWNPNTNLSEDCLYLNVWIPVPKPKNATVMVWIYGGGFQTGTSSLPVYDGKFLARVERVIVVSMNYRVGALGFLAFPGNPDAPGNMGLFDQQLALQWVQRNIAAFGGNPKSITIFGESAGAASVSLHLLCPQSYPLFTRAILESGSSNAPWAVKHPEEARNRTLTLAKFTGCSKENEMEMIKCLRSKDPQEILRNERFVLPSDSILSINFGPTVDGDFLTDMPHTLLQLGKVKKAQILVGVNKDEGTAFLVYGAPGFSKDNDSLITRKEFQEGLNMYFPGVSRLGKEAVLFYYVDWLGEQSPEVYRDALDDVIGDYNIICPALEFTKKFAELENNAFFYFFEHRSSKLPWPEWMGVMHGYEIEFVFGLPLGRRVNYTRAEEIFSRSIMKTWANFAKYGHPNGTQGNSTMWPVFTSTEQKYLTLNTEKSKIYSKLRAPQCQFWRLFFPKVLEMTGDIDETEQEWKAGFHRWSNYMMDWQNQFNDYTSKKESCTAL

As a reminder, the IC50 is the concentration at which inhibition is half-maximal. A higher IC50 goes with a need for much substance. With `CC(C)c1ccc(NC(=O)Oc2ccc3c(c2)[C@]2(C)CCN(CCc4ccc(Cl)cc4)[C@@H]2N3C)cc1`, the IC50 is over 100000 nM against Acetylcholinesterase and 500 nM against Cholinesterase. Taken in the same sequence, the figures for `CC(C)c1ccc(NC(=O)Oc2ccc3c(c2)[C@]2(C)CCN(CCc4ccc(Cl)cc4Cl)[C@@H]2N3C)cc1` were over 100000 nM and 2600 nM. For the molecule `CC(C)c1ccc(NC(=O)Oc2ccc3c(c2)[C@]2(C)CCN(CCc4ccncc4)[C@@H]2N3C)cc1`, the IC50 on Acetylcholinesterase is 23000 nM; against Cholinesterase it was 170 nM.

On to `CC(C)c1ccc(NC(=O)Oc2ccc3c(c2)[C@]2(C)CCN(CCCc4ccccc4)[C@@H]2N3C)cc1`, for which the IC50 is over 100000 nM on Acetylcholinesterase and 510 nM against Cholinesterase.

For the molecule `CC(C)c1ccc(NC(=O)Oc2ccc3c(c2)[C@]2(C)CCN(CCc4cccnc4)[C@@H]2N3C)cc1`, the IC50 against Acetylcholinesterase is over 100000 nM; at Cholinesterase, 180 nM. Taken in the same sequence, the figures for `CC(C)c1ccc(NC(=O)Oc2ccc3c(c2)[C@]2(C)CCN(CCc4ccccn4)[C@@H]2N3C)cc1` were 4200 nM and 160 nM. `CC(C)c1ccc(NC(=O)Oc2ccc3c(c2)[C@]2(C)CCN(C)[C@@H]2N3C)cc1` [4-ISOPROPYLPHENSERINE]: the concentration for half-maximal inhibition (IC50) against Acetylcholinesterase is 8400 nM; at Cholinesterase, 240 nM. Regarding `Cc1ccc(CCN2CC[C@@]3(C)c4cc(OC(=O)Nc5ccc(C(C)C)cc5)ccc4N(C)[C@@H]23)c(C)c1`, the IC50 on Acetylcholinesterase was over 100000 nM; on Cholinesterase, 1100 nM.

Take `CC(C)c1ccc(NC(=O)Oc2ccc3c(c2)[C@]2(C)CCN(CCc4ccc(F)cc4)[C@@H]2N3C)cc1`: the 50% inhibitory concentration (IC50) is over 100000 nM against Acetylcholinesterase and 500 nM on Cholinesterase. For `CC(C)c1ccc(NC(=O)Oc2ccc3c(c2)[C@]2(C)CCN(CCCCc4ccccc4)[C@@H]2N3C)cc1` the same measures were over 100000 nM and 550 nM. On to `Cc1ccc(CCN2CC[C@@]3(C)c4cc(OC(=O)Nc5ccc(C(C)C)cc5)ccc4N(C)[C@@H]23)cc1`, for which the IC50 on Acetylcholinesterase is over 100000 nM; at Cholinesterase, 730 nM.

As for `CC(C)c1ccc(NC(=O)Oc2ccc3c(c2)[C@]2(C)CCN(C(Cc4ccccc4)c4ccccc4)[C@@H]2N3C)cc1` (stereo not given in full), the IC50 is over 100000 nM at Acetylcholinesterase and 15000 nM at Cholinesterase. Taken in the same sequence, the figures for `CC(C)c1ccc(CCN2CC[C@@]3(C)c4cc(OC(=O)Nc5ccc(C(C)C)cc5)ccc4N(C)[C@@H]23)cc1` were over 100000 nM and 3300 nM.

As for `CC(C)c1ccc(NC(=O)Oc2ccc3c(c2)[C@]2(C)CCN(CCc4ccccc4)[C@@H]2N3C)cc1` [PHENETHYLCYMSERINE], on Acetylcholinesterase, the IC50 was over 100000 nM. Regarding `CC(C)c1ccc(NC(=O)Oc2ccc3c(c2)[C@]2(C)CCN(CC(c4ccccc4)c4ccccc4)[C@@H]2N3C)cc1`, the IC50 is over 100000 nM against Acetylcholinesterase and 10000 nM at Cholinesterase. `CC(C)c1ccc(NC(=O)Oc2ccc3c(c2)[C@]2(C)CCN(Cc4ccccc4)[C@@H]2N3C)cc1`: the values for the concentration for half-maximal inhibition (IC50) against Acetylcholinesterase and at Cholinesterase were over 100000 nM and 510 nM, respectively. As for `CC(C)c1ccc(NC(=O)Oc2ccc3c(c2)[C@]2(C)CCN(CC(C)c4ccccc4)[C@@H]2N3C)cc1` (stereo not given in full), the IC50 was over 100000 nM against Acetylcholinesterase and 720 nM on Cholinesterase. As for `CC(C)c1ccc(NC(=O)Oc2ccc3c(c2)[C@]2(C)CCN(CCN4CCCCC4)[C@@H]2N3C)cc1`, the IC50 stood at 3500 nM against Acetylcholinesterase and 170 nM against Cholinesterase.
